Assay results published in ChEMBL document CHEMBL2424622, “Development of amino-pyrimidine inhibitors of c-Jun N-terminal kinase (JNK): kinase profiling guided optimization of a 1,2,3-benzotriazole lead” (Bioorg Med Chem Lett, 2013).

Legend:
[1] = target: BDNF/NT-3 growth factors receptor (Homo sapiens) (UniProt Q16620); test: Competitive binding affinity to TRKB (unknown origin) at 10 uM in presence of ATP relative to control
[2] = target: T1, Atypical kinase COQ8B, mitochondrial (Homo sapiens) (UniProt Q96D53); test: Competitive binding affinity to ADCK4 (unknown origin) at 10 uM in presence of ATP relative to control
T1 sequence (whole entry): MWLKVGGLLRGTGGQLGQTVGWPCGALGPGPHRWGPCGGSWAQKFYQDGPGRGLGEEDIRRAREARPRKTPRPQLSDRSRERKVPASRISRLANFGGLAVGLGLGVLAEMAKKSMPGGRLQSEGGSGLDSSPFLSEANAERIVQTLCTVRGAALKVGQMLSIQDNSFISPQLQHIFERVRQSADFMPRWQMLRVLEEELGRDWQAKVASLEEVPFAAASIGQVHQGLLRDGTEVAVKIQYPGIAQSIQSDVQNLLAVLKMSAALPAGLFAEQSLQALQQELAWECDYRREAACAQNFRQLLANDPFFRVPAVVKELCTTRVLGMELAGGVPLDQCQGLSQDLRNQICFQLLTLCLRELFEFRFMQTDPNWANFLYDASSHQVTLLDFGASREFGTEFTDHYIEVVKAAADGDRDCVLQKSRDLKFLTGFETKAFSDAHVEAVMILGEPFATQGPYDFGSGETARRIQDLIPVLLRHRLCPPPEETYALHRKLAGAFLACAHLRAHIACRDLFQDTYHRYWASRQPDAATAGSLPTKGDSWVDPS

[3] = target: T2, Tyrosine-protein kinase Mer (Homo sapiens) (UniProt Q12866); test: Competitive binding affinity to MERTK (unknown origin) at 10 uM in presence of ATP relative to control
T2 sequence (whole entry): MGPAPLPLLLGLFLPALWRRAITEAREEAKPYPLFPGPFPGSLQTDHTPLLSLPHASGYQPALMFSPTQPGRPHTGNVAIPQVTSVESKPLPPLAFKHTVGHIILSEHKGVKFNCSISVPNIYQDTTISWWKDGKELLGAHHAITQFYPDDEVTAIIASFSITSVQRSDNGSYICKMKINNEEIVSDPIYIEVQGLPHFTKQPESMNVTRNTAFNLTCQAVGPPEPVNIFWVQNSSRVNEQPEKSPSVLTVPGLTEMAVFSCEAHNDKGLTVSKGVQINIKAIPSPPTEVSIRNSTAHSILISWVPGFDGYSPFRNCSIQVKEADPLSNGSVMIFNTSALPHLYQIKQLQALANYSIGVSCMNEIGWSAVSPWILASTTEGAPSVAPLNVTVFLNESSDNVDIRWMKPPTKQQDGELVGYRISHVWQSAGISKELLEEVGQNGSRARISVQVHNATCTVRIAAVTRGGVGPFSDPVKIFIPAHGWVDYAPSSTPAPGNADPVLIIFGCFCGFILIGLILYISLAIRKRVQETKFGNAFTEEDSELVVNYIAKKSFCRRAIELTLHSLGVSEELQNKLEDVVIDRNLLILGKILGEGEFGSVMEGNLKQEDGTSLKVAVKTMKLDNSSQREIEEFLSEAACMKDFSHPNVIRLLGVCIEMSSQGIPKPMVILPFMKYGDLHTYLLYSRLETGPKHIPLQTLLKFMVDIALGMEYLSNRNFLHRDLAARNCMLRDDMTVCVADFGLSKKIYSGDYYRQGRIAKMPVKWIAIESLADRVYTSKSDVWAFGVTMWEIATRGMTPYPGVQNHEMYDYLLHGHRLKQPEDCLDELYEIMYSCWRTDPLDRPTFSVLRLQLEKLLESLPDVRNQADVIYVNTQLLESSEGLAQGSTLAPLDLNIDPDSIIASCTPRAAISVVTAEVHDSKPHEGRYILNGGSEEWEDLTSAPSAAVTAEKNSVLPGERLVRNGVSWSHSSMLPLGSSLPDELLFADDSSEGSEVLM
Method in brief: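 In vitro ATP-site competition binding assay across a diverse panel of 128 kinases, with compound tested at a single concentration. Kinase selectivity scores (S15) were calculated from the panel profiles.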

[4] = target: Activated CDC42 kinase 1 (Homo sapiens) (UniProt Q07912); test: Competitive binding affinity to TNK2 (unknown origin) at 10 uM in presence of ATP relative to control
Sequence of Activated CDC42 kinase 1 (Homo sapiens) (Q07912 whole entry, looked up): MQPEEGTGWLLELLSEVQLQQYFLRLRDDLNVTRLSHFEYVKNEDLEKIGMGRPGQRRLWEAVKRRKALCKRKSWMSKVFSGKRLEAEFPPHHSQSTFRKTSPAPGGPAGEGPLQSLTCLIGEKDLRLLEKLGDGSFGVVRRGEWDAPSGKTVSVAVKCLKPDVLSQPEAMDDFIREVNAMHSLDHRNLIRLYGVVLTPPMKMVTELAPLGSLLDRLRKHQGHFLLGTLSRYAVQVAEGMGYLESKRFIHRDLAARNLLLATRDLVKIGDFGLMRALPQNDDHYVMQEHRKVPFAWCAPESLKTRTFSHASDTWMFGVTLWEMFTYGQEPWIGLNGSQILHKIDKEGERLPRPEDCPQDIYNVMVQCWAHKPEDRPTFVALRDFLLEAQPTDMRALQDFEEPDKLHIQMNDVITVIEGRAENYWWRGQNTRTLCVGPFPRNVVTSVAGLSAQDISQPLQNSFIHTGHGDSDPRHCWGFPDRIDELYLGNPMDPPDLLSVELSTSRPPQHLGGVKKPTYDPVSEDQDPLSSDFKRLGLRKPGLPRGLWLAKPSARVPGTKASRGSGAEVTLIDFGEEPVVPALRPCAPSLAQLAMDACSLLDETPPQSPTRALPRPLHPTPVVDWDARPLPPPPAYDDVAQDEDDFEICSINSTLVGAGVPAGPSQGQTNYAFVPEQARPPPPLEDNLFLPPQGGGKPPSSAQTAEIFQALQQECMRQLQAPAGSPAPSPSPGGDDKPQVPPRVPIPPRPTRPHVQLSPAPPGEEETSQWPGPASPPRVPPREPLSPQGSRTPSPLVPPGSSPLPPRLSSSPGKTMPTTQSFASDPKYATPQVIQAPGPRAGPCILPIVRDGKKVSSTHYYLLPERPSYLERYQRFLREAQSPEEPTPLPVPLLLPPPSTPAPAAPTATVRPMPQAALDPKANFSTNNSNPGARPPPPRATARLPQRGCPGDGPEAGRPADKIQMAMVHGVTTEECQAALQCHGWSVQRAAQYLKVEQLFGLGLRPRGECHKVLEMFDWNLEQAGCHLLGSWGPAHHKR

[5] = target: Insulin receptor-related protein (Homo sapiens) (UniProt P14616); test: Competitive binding affinity to INSRR (unknown origin) at 10 uM in presence of ATP relative to control
Sequence of Insulin receptor-related protein (Homo sapiens) (P14616 27-742 limits assumed): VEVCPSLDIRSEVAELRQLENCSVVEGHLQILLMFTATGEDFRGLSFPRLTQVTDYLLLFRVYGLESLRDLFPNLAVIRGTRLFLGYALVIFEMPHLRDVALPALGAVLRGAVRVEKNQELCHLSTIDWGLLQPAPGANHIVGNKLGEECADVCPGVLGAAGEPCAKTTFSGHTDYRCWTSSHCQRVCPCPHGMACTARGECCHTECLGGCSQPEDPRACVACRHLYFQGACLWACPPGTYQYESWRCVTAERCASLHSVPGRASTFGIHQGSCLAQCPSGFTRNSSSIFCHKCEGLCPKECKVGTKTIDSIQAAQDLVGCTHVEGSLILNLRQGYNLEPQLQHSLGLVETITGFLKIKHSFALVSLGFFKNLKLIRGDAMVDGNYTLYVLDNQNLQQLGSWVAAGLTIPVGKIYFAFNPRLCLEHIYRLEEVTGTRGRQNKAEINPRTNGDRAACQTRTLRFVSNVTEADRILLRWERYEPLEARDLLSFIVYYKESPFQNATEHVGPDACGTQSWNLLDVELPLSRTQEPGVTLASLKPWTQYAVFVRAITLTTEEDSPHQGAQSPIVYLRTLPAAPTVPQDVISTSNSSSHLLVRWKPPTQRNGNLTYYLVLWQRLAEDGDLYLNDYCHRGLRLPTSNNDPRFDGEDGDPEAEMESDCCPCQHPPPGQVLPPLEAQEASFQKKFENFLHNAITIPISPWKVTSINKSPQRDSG
Sequence of Insulin receptor-related protein (Homo sapiens) (P14616 747-1297 limits assumed): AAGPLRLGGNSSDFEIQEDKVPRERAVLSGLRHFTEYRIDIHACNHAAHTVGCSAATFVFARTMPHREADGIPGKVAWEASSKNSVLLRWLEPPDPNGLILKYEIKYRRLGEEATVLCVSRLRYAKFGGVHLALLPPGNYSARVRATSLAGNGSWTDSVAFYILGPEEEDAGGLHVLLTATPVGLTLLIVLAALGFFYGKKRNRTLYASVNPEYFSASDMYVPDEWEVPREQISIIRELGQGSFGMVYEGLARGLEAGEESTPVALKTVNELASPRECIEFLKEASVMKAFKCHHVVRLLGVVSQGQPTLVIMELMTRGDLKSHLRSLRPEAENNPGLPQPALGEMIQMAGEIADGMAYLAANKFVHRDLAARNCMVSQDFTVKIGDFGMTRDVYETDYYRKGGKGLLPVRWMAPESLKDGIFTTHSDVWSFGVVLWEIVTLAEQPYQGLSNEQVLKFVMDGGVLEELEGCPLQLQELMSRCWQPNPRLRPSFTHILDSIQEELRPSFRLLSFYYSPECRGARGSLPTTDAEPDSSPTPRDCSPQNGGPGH

[6] = target: T3, Serine/threonine-protein kinase RIO1 (Homo sapiens) (UniProt Q9BRS2); test: Competitive binding affinity to RIOK1 (unknown origin) at 10 uM in presence of ATP relative to control
T3 sequence (whole entry): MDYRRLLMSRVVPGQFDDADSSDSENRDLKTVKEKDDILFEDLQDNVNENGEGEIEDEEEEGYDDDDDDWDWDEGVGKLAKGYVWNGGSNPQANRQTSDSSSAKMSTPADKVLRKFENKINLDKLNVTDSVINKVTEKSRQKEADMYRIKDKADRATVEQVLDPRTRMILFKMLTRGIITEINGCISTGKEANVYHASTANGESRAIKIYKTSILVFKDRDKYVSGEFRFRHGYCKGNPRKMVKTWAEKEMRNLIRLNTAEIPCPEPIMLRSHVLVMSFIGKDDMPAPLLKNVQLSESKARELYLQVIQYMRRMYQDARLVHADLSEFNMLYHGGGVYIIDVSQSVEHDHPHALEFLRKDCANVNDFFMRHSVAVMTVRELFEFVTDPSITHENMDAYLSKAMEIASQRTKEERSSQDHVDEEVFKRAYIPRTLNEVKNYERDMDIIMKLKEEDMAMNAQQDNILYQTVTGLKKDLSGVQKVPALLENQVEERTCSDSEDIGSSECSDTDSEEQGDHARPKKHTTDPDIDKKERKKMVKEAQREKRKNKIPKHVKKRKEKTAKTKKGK

[7] = target: T4, Serine/threonine-protein kinase 3 (Homo sapiens) (UniProt Q13188); test: Competitive binding affinity to MST2 (unknown origin) at 10 uM in presence of ATP relative to control
T4 sequence (whole entry): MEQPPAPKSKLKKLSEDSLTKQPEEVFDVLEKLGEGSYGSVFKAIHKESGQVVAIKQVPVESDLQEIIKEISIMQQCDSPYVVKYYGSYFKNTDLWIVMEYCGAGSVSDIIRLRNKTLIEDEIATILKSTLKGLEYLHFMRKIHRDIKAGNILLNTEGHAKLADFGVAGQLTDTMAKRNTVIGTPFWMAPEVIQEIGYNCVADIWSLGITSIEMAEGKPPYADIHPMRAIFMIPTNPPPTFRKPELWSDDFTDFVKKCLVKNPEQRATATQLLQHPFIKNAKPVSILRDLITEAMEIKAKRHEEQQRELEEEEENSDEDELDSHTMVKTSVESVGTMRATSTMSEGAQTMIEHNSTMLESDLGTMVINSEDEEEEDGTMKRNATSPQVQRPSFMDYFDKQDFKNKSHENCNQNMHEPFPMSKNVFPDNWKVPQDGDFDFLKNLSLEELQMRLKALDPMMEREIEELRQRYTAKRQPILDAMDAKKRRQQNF

Sequence of BDNF/NT-3 growth factors receptor (Homo sapiens) (Q16620 32-822 limits assumed): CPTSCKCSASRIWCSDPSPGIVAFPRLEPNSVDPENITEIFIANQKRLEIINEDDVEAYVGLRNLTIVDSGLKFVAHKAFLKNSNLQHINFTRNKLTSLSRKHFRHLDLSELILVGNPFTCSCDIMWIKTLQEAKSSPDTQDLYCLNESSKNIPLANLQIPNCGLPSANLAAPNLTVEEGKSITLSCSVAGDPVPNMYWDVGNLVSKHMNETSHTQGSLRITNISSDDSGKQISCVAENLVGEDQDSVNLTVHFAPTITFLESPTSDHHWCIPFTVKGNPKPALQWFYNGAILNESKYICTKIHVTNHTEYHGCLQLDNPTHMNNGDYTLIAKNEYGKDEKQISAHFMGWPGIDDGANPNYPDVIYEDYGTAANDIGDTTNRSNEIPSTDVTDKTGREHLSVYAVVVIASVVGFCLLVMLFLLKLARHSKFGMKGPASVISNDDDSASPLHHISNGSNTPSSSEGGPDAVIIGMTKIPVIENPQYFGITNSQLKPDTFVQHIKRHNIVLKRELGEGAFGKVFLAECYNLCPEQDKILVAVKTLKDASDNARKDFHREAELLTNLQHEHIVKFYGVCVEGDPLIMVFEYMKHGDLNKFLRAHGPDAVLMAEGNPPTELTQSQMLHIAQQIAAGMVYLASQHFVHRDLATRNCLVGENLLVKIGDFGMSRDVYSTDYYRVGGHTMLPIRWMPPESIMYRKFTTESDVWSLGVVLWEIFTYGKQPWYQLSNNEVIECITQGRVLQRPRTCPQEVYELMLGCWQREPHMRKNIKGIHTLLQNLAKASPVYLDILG

SMILES	inhibition [1] [%]	inhibition [2] [%]	inhibition [3] [%]	inhibition [4] [%]	inhibition [5] [%]	inhibition [6] [%]	inhibition [7] [%]
O[C@H]1CC[C@H](Nc2nccc(-n3nnc4ccccc43)n2)CC1	< 50	70	< 50	< 50	< 50	< 50	95
CS(=O)(=O)CCCOc1cccc2c1ccn2-c1ccnc(N[C@H]2CC[C@H](C(=O)N3CCC(O)CC3)CC2)n1	–	> 85	–	–	–	–	–

Further lines, results first:

inhibition [1] [%]	inhibition [2] [%]	inhibition [3] [%]	inhibition [4] [%]	inhibition [5] [%]	inhibition [6] [%]	inhibition [7] [%]	SMILES
100	74	100	< 50	98	–	–	O[C@H]1CC[C@H](Nc2nccc(-c3n[nH]c4ccccc34)n2)CC1
< 50	76	< 50	< 50	< 50	< 50	< 50	O[C@H]1CC[C@H](Nc2nccc(-n3ccc4ccccc43)n2)CC1
< 50	79	92	< 50	< 50	< 50	81	O[C@H]1CC[C@H](Nc2nccc(-n3ncc4ccccc43)n2)CC1
